Most compounds without a hit are left out; they make up all but 4.1% or so of the library.
KCC2 mod: modulators of human KCC2 chloride dependent transport; KCC2 cells, thallium flux FluoZin-2 fluorescence; 190,000 compounds, 2.2% hits; B-score of Tl+ flux slope (higher = more flux/activation; lower = inhibition) at 10 µM; Q9H2X9;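 active = thallium flux slope and its plate-corrected score both differing from the plate sample mean at a set confidence after two filtering rounds, in either direction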;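 also: slope of fluorescence scaled to starting intensity during 10 to 20 s after thallium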
KCNK3 block: human KCNK3 channel inhibition, primary screen. 340,000 compounds, 0.84% hits. CHO-KCNK3 thallium flux, FluxOR fluorescence; active compounds read low. O14649. B-score at 10 µM;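 active = B-score under library mean minus 4 SD, starting fluorescence ratio at most library mean plus 5 SD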;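 also: more negative B-score means stronger inhibition of thallium flux through KCNK3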
KCNQ1 block: human KCNQ1 channel inhibition | CHO-K1 KCNQ1, FluxOR thallium flux fluorescence; active compounds read high | 310,000 compounds, 1.3% hits | B-score at 10 µM | AID 2642;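 active = compounds whose thallium flux B-score, printed positive for inhibition, exceeds three library SD while starting fluorescence stays within three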;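 also: channel opened by potassium depolarization with thallium stimulus after 20 min compound exposure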
KCNK9 block: blocks the human KCNK9 two-pore domain potassium channel. HEK293 KCNK9, FluxOR thallium flux fluorescence; active compounds read low. B-score at 10 µM. 310,000 compounds, 1.2% hits. AID 488922;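 active = ratio B-score over 3 SD below the library mean, with starting fluorescence within 5 SD of its mean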;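 also: negative B-score means less thallium flux so channel inhibition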
KCNQ1 act: potentiates or activates the human KCNQ1 potassium channel. P51787. CHO-K1 KCNQ1, thallium flux FluxOR fluorescence; active compounds read high. B-score at 10 µM. 310,000 compounds, 0.35% hits. AID 2648;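 active = fluorescence ratio B-score, a plate-corrected score, at least three library SD, with initial intensity B-score within 5 SD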
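Material: CHO-K1 cells stably expressing KCNQ1. Medium: assay buffer for compound exposure, DMSO matched across wells. Reagent: K+/Tl+ depolarizing stimulus. Compound dosing: single-concentration screen. Times: 37 °C overnight plating, 90-min dark dye load, 20-min compound pretreatment. Technique: FluxOR Tl+ flux fluorescence.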
hERG protect: compounds protecting human hERG from proarrhythmic drug block; activation (rescue from dofetilide block), less the hit threshold, % at 10 µM; CHO-hERG, FluxOR thallium flux, dofetilide IC70 present; 310,000 compounds, 0.51% hits; Q12809;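 active = activation above the mean of controls blocked by dofetilide plus 5 SD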;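 also: thallium influx through hERG after potassium depolarization seen as dye fluorescence rise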
KCNQ1 block val: confirmation of human KCNQ1 potassium channel inhibitors | shares compounds with KCNQ1 block | KCNQ1 cell line, FluxOR thallium flux fluorescence | inhibition, % at 10 µM | 1,600 compounds, 93% hits | AID 588353;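 active = primary screen active, with duplicate mean exceeding buffer control mean plus 3 SD of buffer wells, cut at about 28% in these data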
CHO KCNQ1 ctr: activity in parental CHO cells lacking KCNQ1 | shares compounds with KCNQ1 block | parental CHO-K1, FluxOR thallium flux fluorescence ratio; active compounds read low; zero means no signal rise above baseline | fluorescence ratio (Tl flux) at 10 µM | 1,600 compounds, 21% hits;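 active = mean of duplicate thallium-flux fluorescence ratios in parental host cells more than 5 SD below the buffer control mean, cut at about 0.38 in these data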;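 also: ratio is peak minus minimum fluorescence divided by baseline fluorescence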
KCNQ1 ephys val: blocks human KCNQ1 current in automated patch clamp; shares compounds with KCNQ1 block; KCNQ1-CHO cells; calls only at 10 µM; 490 compounds, 20% hits; AID 624120;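 active = KCNQ1 current drop exceeding 3 SD of negative control wells, seen in both duplicate runs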;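 also: steady state current during a 2 s step from -80 to +40 mV; negative values mean current inhibition and positive values mean potentiation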
KCNQ2 inh: rat KCNQ2 inhibition in KCNQ1 inhibitor specificity screen; shares compounds with KCNQ1 block; KCNQ2 cells, FluxOR thallium flux fluorescence; inhibition, % at 10 µM; 1,600 compounds, 71% hits;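 active = mean percent inhibition of the KCNQ2 thallium signal more than 5 SD above the buffer-only control wells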;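 also: KCNQ2 expressed in CHO cells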
KCNQ1 KCNE1 spec: selectivity of KCNQ1 inhibitors: inhibition of human KCNQ1/KCNE1 channel; inhibition, % at 10 µM; 1,600 compounds, 77% hits; AID 652147; KCNQ1/KCNE1 cells, FluxOR thallium flux fluorescence; shares compounds with KCNQ1 block;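 active = mean percent inhibition of duplicate wells above the buffer-only control mean plus 3 SD of those controls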
KCNK9 inh conf: human KCNK9 inhibitor confirmation | inhibition, % at 10 µM | 4,900 compounds, 43% hits | HEK293 KCNK9 cells, FluxOR thallium flux fluorescence | shares compounds with KCNK9 block | AID 492992;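 active = thallium signal inhibited by more than 5 SD of the compound-free buffer control wells, on both duplicate plates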
Kir2-1 spec: mouse Kir2.1 off-target activity of KCNK9 modulators. shares compounds with KCNK9 block. Kir2.1 cells, FluxOR thallium flux fluorescence. inhibition, % at 10 µM. 4,900 compounds, 4% hits. AID 492993;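 active = thallium signal drop more than 5 SD beyond the mean of the no-compound control wells, seen in both duplicate plates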;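 also: signal is fluorescence rise after thallium addition divided by baseline fluorescence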
HEK293 Tl ctr: second counter-screen for KCNK9 modulators: effect in non-induced cells; shares compounds with KCNK9 block; non-induced KCNK9-HEK293, FluxOR thallium flux; inhibition, % at 10 µM; 4,900 compounds, 40% hits; AID 492997;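 active = thallium signal drop beyond 5 SD of the untreated control mean, on both duplicate plates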
Hits are given with their value; . = inactive; / = not tested or not shown; + = active, no number.

SMILES	KCC2 mod	KCNK3 block	KCNQ1 block	KCNK9 block	KCNQ1 act	hERG protect	KCNQ1 block val	CHO KCNQ1 ctr	KCNQ2 inh	KCNQ1 KCNE1 spec	KCNK9 inh conf	Kir2-1 spec	HEK293 Tl ctr	others
CC1Cc2nc(SCC(=O)N3CCN(c4ccccc4)CC3)n(CCc3ccccc3)c(=O)c2S1 (stereo not drawn)	.	.	8	.	.	.	70	.	84%	175%	.	.	.
CCN(CC)S(=O)(=O)c1ccc(C)c(NC(=S)Nc2cccc(S(=O)(=O)N3CCCCCC3)c2)c1	.	.	6	.	.	.	86	.	87%	89%	.	.	.
N#CCCN(C(=O)COC(=O)c1cc(=O)c2ccccc2o1)c1ccccc1	/	.	/	/	/	/	/	/	/	/	/	/	/
CCc1cc(=O)oc2c3c(cc(OCC(=O)NCCCOC)c12)OC(C)(C)CC3	/	.	.	.	.	.	/	/	/	/	/	/	/
Fc1ccc(N=c2ssnc2Cl)c(F)c1	.	.	.	.	.	.	/	/	/	/	.	.	.
Cc1ccc(SCCNC(=S)Nc2ccc(C)c(C)c2)cc1	.	.	8	.	.	.	100	.	.	98%	.	.	.	KCNQ1 ephys val=.
Cc1cccc(N2CCN(C(=O)C(Cc3ccccc3)n3cccc3)CC2)c1C (stereo not drawn)	.	.	9	-9.8	.	.	140	0.31	126%	+	49%	.	36%
CCOC(=O)c1nnn(-c2nonc2-n2cccc2)c1CN1CCC(C)CC1	.	-9.1	6	-9.3	.	.	88	.	71%	128%	.	.	32%
S=C(c1ccc(-c2cccc(Cl)c2)o1)N1CCCCC1	.	.	6	-8.8	.	.	92	.	87%	100%	32%	.	32%	KCNQ1 ephys val=.
COc1cccc(NC(=O)COC(=O)COc2ccccc2[N+](=O)[O-])c1	.	.	.	.	.	.	/	/	/	/	/	/	/
CCC(=NCCc1c(C)[nH]c2ccccc12)C1=C(O)CC(c2ccccc2)CC1=O (stereo not drawn)	.	.	.	.	.	.	/	/	/	/	.	.	.
O=C(Cc1cccs1)NNC(=S)NC(=O)c1ccccc1	.	.	.	.	.	.	/	/	/	/	/	/	/
COC(=O)c1ccccc1NC(=O)CCC(=O)N1CC(C)Oc2ccc(C)cc21 (stereo not drawn)	/	.	.	.	.	.	/	/	/	/	.	.	.
O=C(CCC(=O)c1ccc(Oc2ccccc2)cc1)Nc1ccc(Cl)cc1Cl	.	.	.	.	.	.	/	/	/	/	.	.	.
O=C(Nc1cccc(Cl)c1)Nc1cc(S(=O)(=O)N2CCCCC2)ccc1Cl	.	.	8	.	.	.	104	.	67%	105%	.	.	.
COc1cc(C2(c3ccc(O)c(OC)c3)C(=O)N(C)c3ccc(C)cc32)ccc1O	/	.	.	.	.	.	/	/	/	/	/	/	/
Cc1ccc(C(=O)O)cc1NC(=S)NC(=O)c1ccc(-c2ccccc2)cc1	.	.	.	.	.	.	/	/	/	/	.	.	.
